The values below come from ChEMBL document CHEMBL5346942, “Identification and analysis of small molecule inhibitors of FosB from Staphylococcus aureus” (RSC Med Chem, 2023).

Data set [1] has as its system Staphylococcus aureus. Description: Antibacterial activity against Staphylococcus aureus JE2 harboring […] assessed as fosfomycin MIC at 128 ug/ml incubated overnight by double dilution method. Format: functional. To be noted: dose 128 µg/ml. The method, boiled down:
(§1)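 S. aureus JE2 grown overnight at 37 °C on Mueller–Hinton agar; colonies suspended in MH broth to OD600 ~0.5, diluted 1:1000 and added to serial twofold dilutions of compound (water stocks 10 mg/mL). Incubated overnight at 37 °C; MIC read visually as the well with no growth. Sterile and growth control wells included. For combinations, fosfomycin diluted along one plate axis and inhibitor along the other, before the inoculum was added.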

In data set [2] the test system is Staphylococcus aureus. Description: Antibacterial activity against Staphylococcus aureus JE2 harboring […] assessed as reduction in bacterial growth incubated overnight in presence of fosfomycin by double dilution method. In kind it is functional. A digest of the protocol:
as §1

In data set [3] the target is T1, Metallothiol transferase FosB (Staphylococcus aureus, UniProt Q5HDM4). The experiment in a line: Competitive inhibition of Staphylococcus aureus FosB using L-cysteine as substrate assessed as inhibition constant for initial binding event by absorbance based DTNB assay.
Data set [4] deals with Staphylococcus aureus. Description: Antibacterial activity against Staphylococcus aureus JE2 harboring […] assessed as reduction in bacterial growth incubated overnight by double dilution method. In kind it is functional. The method, boiled down:
as §1

The test system of a further data set is HepG2. Description: Cytotoxicity against human HepG2 cells assessed as reduction in cell viability at 64 ug/ml incubated for 24 hrs by resazurin dye based fluorescence analysis. Conditions: hepg2, 24 h, dose 64 µg/ml. Format: toxicity. A digest of the protocol:
(§2)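 HEK-293 or HepG2 cells grown in DMEM with 10% FBS and 1% penicillin/streptomycin at 37 °C, 5% CO2. Positive control was 1% Triton X-100. Viability read by resazurin (2 mM stock) added for 24 h, measuring resorufin fluorescence.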
On the technique in general: Alamar Blue is a resazurin reagent that responds to reducing activity.

For the next data set, the system named is HEK293. The experiment in a line: Cytotoxicity against HEK293 cells assessed as reduction in cell viability at 64 ug/ml incubated for 24 hrs by resazurin dye based fluorescence analysis. Format: toxicity. To be noted: human, hek293, 24 h, dose 64 µg/ml. A digest of the protocol: as §2
The target of data set [5] is T1, Metallothiol transferase FosB. Description: Inhibition of Staphylococcus aureus FosB using L-cysteine as substrate assessed as inhibition constant for initial binding event by absorbance based DTNB assay.
Data set [6] deals with Staphylococcus aureus. The experiment in a line: Antibacterial activity against Staphylococcus aureus harboring FosB. In kind it is functional. The method, boiled down: as §1
Data set [7] relates to Staphylococcus aureus. The experiment in a line: Antibacterial activity against Staphylococcus aureus lacking FosB. Format: functional.
For data set [8], the target named is T1, Metallothiol transferase FosB. The experiment in a line: Parabolic competitive inhibition of Staphylococcus aureus FosB using L-cysteine as substrate assessed as inhibition constant for initial binding event by absorbance based DTNB assay. The method, boiled down: (§3)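 FosB from S. aureus, steady-state Michaelis–Menten kinetics with L-cysteine as the thiol co-substrate (instead of BSH) and varied fosfomycin. Rates read by absorbance-based DTNB assay at several fixed inhibitor concentrations. Initial velocities globally fit to a parabolic competitive model (two inhibitor molecules bind). Ki1 is the first binding event, Ki2 the second.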

Data set [9] shares this target. Description: Parabolic competitive inhibition of Staphylococcus aureus FosB using L-cysteine as substrate assessed as inhibition constant for second binding event by absorbance based DTNB assay. The method, boiled down: as §3

In brackets after ≈: the same amount, converted by molar mass.

T1 sequence (Q5HDM4 whole entry): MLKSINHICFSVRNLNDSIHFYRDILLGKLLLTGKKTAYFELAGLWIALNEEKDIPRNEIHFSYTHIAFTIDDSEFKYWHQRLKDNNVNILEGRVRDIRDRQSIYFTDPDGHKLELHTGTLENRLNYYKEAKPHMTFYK

Broadly, the MIC is the smallest concentration in the dilution series that meets the test's criterion for growth inhibition. By Ki is commonly meant the equilibrium dissociation constant of an inhibitor or competing ligand from its target. As for `C[C@@H](C(=O)O)P(=O)(O)O`, the values for the MIC in the data set with Staphylococcus aureus [1], in the data set with Staphylococcus aureus [2] and in the data set on Staphylococcus aureus [4] were 8 µg/mL, more than 128 µg/mL and more than 128 µg/mL, respectively. The inhibition constant (Ki) in data set [3] came to 430 µM. The Activity result in the data set with HepG2 and in the data set with HEK293 was “Non-Toxic” each time.
For `O=P(O)(O)CCP(=O)(O)O`, the Activity result in the data set with HepG2 and with HEK293 was “Non-Toxic” each time.
In the case of `C[C@H](CO)P(=O)(O)O`, the minimum inhibitory concentration (MIC) with Staphylococcus aureus [1] is 8 µg/mL; in the data set on Staphylococcus aureus [2], more than 128 µg/mL; in the data set with Staphylococcus aureus [4], more than 128 µg/mL. The Activity result with HepG2 and with HEK293 was “Non-Toxic” throughout. For the same molecule, in data set [5], the inhibition constant (Ki) came to 5290 µM.
For the molecule `O=C(O)CCP(=O)(O)O`, the Activity result with HepG2 and in the data set with HEK293 was “Non-Toxic” each time.
Take `C[C@@H]1O[C@@H]1P(=O)(O)O` [FOSFOMYCIN]: the minimal inhibitory concentration (MIC) with Staphylococcus aureus [4] is more than 128 µg/mL; in the data set with Staphylococcus aureus [6], 64 µg/mL (≈ 464 µM); in the data set with Staphylococcus aureus [7], 0.5 µg/mL (≈ 3.62 µM). The Activity result in the data set on HepG2 and in the data set on HEK293 was “Non-Toxic” each time.
Take `CC[C@@H](O)P(=O)(O)O`: the results for the MIC with Staphylococcus aureus [1] and in the data set on Staphylococcus aureus [2] were 8 µg/mL and more than 128 µg/mL, respectively. For the same molecule, the Activity result in the data set with HepG2 and in the data set with HEK293 was “Non-Toxic” in each case. The Ki in data set [5] worked out at 1570 µM.
For `CC(C)[C@H](O)P(=O)(O)O`, the MIC in the data set with Staphylococcus aureus [1] was 8 µg/mL; in the data set with Staphylococcus aureus [2], more than 128 µg/mL; with Staphylococcus aureus [4], more than 128 µg/mL. The Activity result in the data set with HepG2 and with HEK293 was “Non-Toxic” throughout. The Ki in data set [5] came to 3580 µM.
Take `CC(C(=O)O)C(=O)O` [METHYLMALONIC ACID]: the Activity result in the data set on HepG2 and in the data set with HEK293 was “Non-Toxic” each time.
As to `O=C(O)CP(=O)(O)O` [FOSFONET], the minimal inhibitory concentration (MIC) is 8 µg/mL in the data set on Staphylococcus aureus [1], more than 128 µg/mL in the data set with Staphylococcus aureus [2] and more than 128 µg/mL in the data set on Staphylococcus aureus [4]. Also, the results for the Ki in data set [8] and in data set [9] were 900 µM and 210 µM, respectively. For the same molecule, the Activity result in the data set with HepG2 and in the data set on HEK293 was “Non-Toxic” throughout.
